UPR XBP1 act = activators of adaptive XBP1 UPR arm, primary screen, cell-based, CHO-XBP1 luciferase reporter, luminescence, uHTS. IRE1-XBP1 UPR activation; percent of tunicamycin response, DMSO as zero. activation, % at 20 µM. actives 0.33% (n = 330,000). AID 463104, 2010;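 active means versus positive control, 20 µM dose yields 30% or more activation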
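Material: CHO cell line with stable XBP1 luciferase reporter; schedule: 16-18 h cell attachment at 37 °C, then 6 h compound exposure; signal: glow luminescence from Steady-Glo reagent; medium: serum-containing F12 medium, 10% FBS; benchmarks: tunicamycin 10 µg/mL and vehicle-only wells; read-out: percent activation relative to tunicamycin reference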
NR3A LBD binder = binders of NR3A ligand-binding domain, primary screen, biophysical, differential scanning fluorimetry, uHTS; Glutamate receptor ionotropic, NMDA 3A (GRIN3A) ligand-binding domain; NR3A LBD differential scanning fluorimetry, Tm shift; 0% = protein alone, 100% = glycine-bound protein; Tm shift relative to glycine control, % at 25 µM; actives 2.5% (n = 340,000); AID 1259313, 2017;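 active means melting temperature shift of at least 10% of the positive control shift, at one fixed dose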
UPR CHOP act = activators of apoptotic CHOP UPR arm, primary screen, cell-based, CHO-CHOP luciferase reporter, luminescence, uHTS; UPR activation; percent of tunicamycin response over DMSO baseline; activation, % at 10 µM; actives 0.34% (n = 330,000);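 active means at 10 µM dose, activation of 40% or more, normalized to positive control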
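System: CHO CHOP reporter cells. Amount: 500 cells per well. Buffer or medium: F12 medium, 10% FBS. Compound dosing: one dose, 10 µM in 0.5% DMSO. Incubation: 6 h compound exposure at 37 °C after overnight seeding. Technique: Steady-Glo luciferase luminescence. Benchmarks: tunicamycin and DMSO controls.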
MPTP block = mitochondrial permeability transition pore inhibitors, primary screen, biochemical, isolated mouse mitochondria, absorbance. AID 602449, 2012. actives 1.4% (n = 360,000). Ca2+ swelling absorbance, 30 min. inhibition, % at 10 µM;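 active means inhibition of 50% or more, scaled per plate between neutral and stimulator controls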
aDG glyco up = activators of alpha-DG glycosylation, primary screen, uHTS, Pro5-aDG cells, AlphaScreen; activation, % at 10 µM; alpha-DG glycosylation AlphaScreen (IIH6); 0% Pro5, 100% B10-LARGE cell signal; AID 624168, 2012; actives 0.22% (n = 360,000);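 active means activation of at least 8% versus controls, or a plate z-score of at least 8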;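 further: Pro5 are CHO cells carrying HIG-tagged alpha-DG that lacks glycosylation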
CHOP inhibitor = inhibitors of CHOP promoter induction, primary screen, cell-based, unfolded protein response, luciferase reporter. inhibition, % at 10 µM. CHO-K1 CHOP-promoter luciferase, tunicamycin-induced, 15-18 h. actives 3.8% (n = 220,000);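 active means compounds that reduced the stress-induced luciferase reporter signal by more than about 70% of percent inhibition, limit read from the data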
XBP1 UPR conf = IRE1-XBP1 UPR arm activators, confirmation, cell-based, CHO-XBP1 luciferase reporter, luminescence, single concentration | activation, % at 20 µM | shares compounds with UPR XBP1 act | actives 63% (n = 1,000) | AID 485299, 2010;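 active means reporter signal at least 30% of the positive control's activation in two or more of four replicate wells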
Hits are given with their value; n = inactive; x = no result given. A selection: hits, their analogues and other compounds. The true share with any hit is near 5.6%.

SMILES	UPR XBP1 act	NR3A LBD binder	UPR CHOP act	MPTP block	aDG glyco up	CHOP inhibitor	XBP1 UPR conf
CC[N+](C)(C)CC/C=C1/c2ccccc2Sc2ccc(Cl)cc21	n	n	n	n	n	n	x
Cc1cccc(COCCN2CCN(S(=O)(=O)c3ccccc3)CCC2=O)c1	n	n	n	n	n	n	x
Clc1ccc(-c2ccc(-c3nn4c(-c5ccco5)nnc4s3)o2)cc1	91	n	n	n	n	x	n
N#C/C(=C\Nc1ccc2cn[nH]c2c1)c1nc(-c2ccc(Cl)cc2)cs1	101	n	n	n	n	n	72
CCN(CC)S(=O)(=O)c1ccc2c(c1)C(=NO)c1cc(S(=O)(=O)N(CC)CC)ccc1-2	52	n	n	n	n	n	79
CC(=O)Nc1ccc(-c2cc(-c3ccc(NC(C)=O)cc3)nc(-c3ccccc3)n2)cc1	46	x	n	n	n	n	n
Cc1ccsc1C(C(=O)NC(C)(C)C)N(C(=O)c1csnn1)c1ccccc1 (stereo not given)	n	n	n	n	n	n	x
COc1ccc2nc(NC(=O)c3cccc(-c4cc5ccccc5oc4=O)c3)sc2c1	78	n	n	n	n	105	55
CC(C)CCOc1ccc(-c2c(=O)n(OCc3ccc([N+](=O)[O-])cc3)c3ccccc3[n+]2[O-])cc1	41	n	n	n	n	n	n
COc1ccc(NC(=O)CCc2nc(-c3ccc(C)cc3)no2)cc1Cl	n	n	n	n	n	n	x
C[C@H](NC(=O)c1ncn2c1C(=O)NC[C@@H]2C)c1ccccc1	x	x	x	n	n	x	x
Oc1ccc(-c2nc3ccc4ccccc4c3c3c2CCC3)cc1O	31	13	n	n	n	n	51
COc1ccc(C(=O)Nc2ccc(NC(=O)c3cccc(F)c3)cn2)cc1	n	n	n	n	n	x	x
CCOc1ccc(NC(=O)CN(C)S(=O)(=O)c2cccc3cccnc23)cc1	n	n	n	n	n	x	x
COc1ccc(-c2cc(C(=O)Nc3c(C)nn(Cc4ccc(Cl)cc4)c3C)no2)cc1	49	n	n	n	n	81	n
COc1ccccc1NC(=O)CN1CCC(n2nnc3cc(F)ccc32)CC1	n	n	n	n	n	n	x
Cc1cccc2sc(NC(=O)C3CSC4(C)CCC(=O)N34)nc12 (stereo not given)	31	n	n	n	n	x	n
Cc1ccc(NC(=O)COc2ccc(-n3cnnn3)cc2)cc1C	n	n	n	n	n	n	x
N#Cc1ccc(-c2ccc(Cl)cc2)nc1SCC(=O)c1cccc(Cl)c1	122	n	n	n	n	n	369
COc1ccc2[nH]c3c(c2c1)CCN1C(=O)C(CC(=O)NC/C=C(\C)CCC=C(C)C)C[C@H](C(=O)N(C(C)C)C(C)C)[C@@]31C (stereo not given in full)	33	n	n	n	n	x	46
CCC(=O)Nc1ccc(-c2cc(-c3ccccc3)nc(-c3ccc(NC(=O)CC)cc3)n2)cc1	82	16	n	n	n	n	92
CCC/C(=N/Nc1ccc(Cl)cc1)c1cnnc(-c2ccccc2)n1	66	n	n	x	x	x	28
Oc1ccccc1-c1cc(-c2ccco2)[nH]n1	n	n	n	n	n	n	x
O=c1[nH]c(CSc2ncnc3sc(-c4ccccc4)cc23)nc2ccccc12	87	n	n	n	n	n	142
CN1/C(=C\C(=O)COC(=O)c2ccco2)C(C)(C)c2ccccc21	n	n	n	n	n	n	x
SMILES	UPR XBP1 act	NR3A LBD binder	UPR CHOP act	MPTP block	aDG glyco up	CHOP inhibitor	XBP1 UPR conf
Cc1ccc2c(c1)C(=O)C(=O)N2Cc1ccc(Br)cc1	52	n	n	n	n	x	40
CC(CNS(=O)(=O)c1ccc2c(c1)NC(=O)CCS2)c1ccccc1 (stereo not given)	n	n	n	n	n	x	x
CCOC(=O)c1c(NC(=O)C(C)OC(=O)C2=COCCO2)sc2c1CCCC2 (stereo not given)	n	n	n	n	n	x	x
COC(=O)c1ccc(N2CCN(C)CC2)c(NC(=O)c2ccc(-c3ccc(Cl)cc3)o2)c1	45	n	n	n	n	x	n
O=C(CSc1nc(C2CC2)nc2ccccc12)N1CCc2ccccc21	x	n	x	n	n	x	x
NS(=O)(=O)c1ccc(N/N=C/c2cn(-c3ccccc3)nc2-c2cccs2)c([N+](=O)[O-])c1	57	n	n	n	n	n	62
CCOC(=O)c1c(NC(=O)C2C3CCC(O3)C2C(=O)O)sc2c1CCC(CC)C2 (stereo not given)	n	n	n	n	n	n	x
N#C/C(=C\c1ccncc1)C(=O)Nc1ccc(C(=O)O)cc1	n	n	n	n	n	x	x
O=C(C[n+]1ccc(-c2cc(C(=O)Nc3cccc(C(F)(F)F)c3)c3ccccc3n2)cc1)c1cccc([N+](=O)[O-])c1	106	n	n	n	n	81	91
Cc1cccc(C)c1OCc1nnc(SCC(=O)Nc2nccs2)o1	n	n	n	n	n	n	x
O=[N+]([O-])c1ccc(-c2ccc(/C=N/Nc3nc(NCc4ccccc4)nc(N4CCOCC4)n3)o2)cc1	47	11	n	n	n	n	n
CCCNC(=O)c1ccc2c(=O)c(O)c(-c3ccc(OC)cc3)[nH]c2c1	63	n	n	n	n	n	56
CCCCN1C(=O)C(=O)c2cc(Cl)ccc21	42	n	n	n	n	x	38
C=CCN1C(=O)C2(NNc3ccccc3O2)c2ccccc21 (stereo not given)	n	n	n	n	n	n	x
COc1ccc(-c2c/c(=N\c3nc(-c4ccccc4)c(C)s3)c3ccccc3o2)cc1O	34	15	n	n	n	x	39
COc1ccc(CCNC(=O)c2cc3c(=O)n4ccccc4nc3n(Cc3ccco3)c2=N)cc1OC	43	n	n	n	n	x	n
COc1cc(/C=C/C(=O)c2ccccc2O)cc(OC)c1OC	31	n	n	n	n	n	n
Cc1cc(N2C(=O)C(=O)/C(=C(/O)c3ccc(F)cc3)C2c2ccc(Cl)cc2)no1 (stereo not given)	33	n	n	n	n	n	n
